Legend:
[1] = biological target: Substance-P receptor (Homo sapiens, UniProt P25103); assay: In vitro binding affinity towards Tachykinin receptor 1 by measuring its ability to displace [3H]SP (0.6 nM) binding to membranes from Cos-7 cells transiently transfected with the hNK-1R; assay type: cell membranes
[2] = organism: Cavia porcellus; assay: The effective dose of compound used to inhibit 30% of hyperalgesia in guinea pig; assay type: functional
How it was run: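 Hyperalgesia was induced in guinea pigs with intraplantar 1% carrageenan (100 μL) in one hind paw. Mechanical hyperalgesia was assessed 24 h later, then oral doses were given in 10% DMSO/1% tragacanth or a microemulsion. ED30, the dose giving 30% inhibition of hyperalgesia, was taken from dose–response data 3 h after dosing (n = 3).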

[3] = tested on: Cavia porcellus; assay: In vivo inhibition of hyperalgesia at 30 mg/kg po dose and 3h after dosing in guinea pig; assay type: functional
How it was run: (§1)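 Guinea pigs got 1% carrageenan (100 μL) intraplantar in one hind paw. Mechanical hyperalgesia was read 24 h later, before dosing. Compound was given orally at 30 mg/kg in 10% DMSO in 1% tragacanth or as a microemulsion. Readings were taken at intervals up to 6 h, and the value is percentage reversal of predose hyperalgesia.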

[4] = biological target: T1, Substance-P receptor (Cavia porcellus, UniProt P30547); assay: Tachykinin receptor 1 antagonistic activity as inhibition of contractions evoked by 4 nM [Sar9,Met(O2)11]-SP in guinea pig ileum; assay type: functional, tissue-based
How it was run: (§2)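 Guinea pig ileum contracted by [Sar9Met(O2)11]SP (4.0 nM), repeated at least five times until stable. Antagonist added 2 min before agonist; at least three concentrations, each tested three times. IC50 read from log10 concentration–response curve; mean ± SEM of three separate experiments.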

[5] = biological target: T1, Substance-P receptor; assay: Tested for Tachykinin receptor 1 […] activity by measuring its ability to inhibit contractions evoked by [Sar9,Met(O2)11]-SP (4 nM) in guinea pig ileum; assay type: functional, tissue-based; how it was run: as §2
[6] = tested on: Cavia porcellus; assay: The compound was evaluated for its %inhibition of hyperalgesia at 30 mg/kg po dose and 1 hr after dosing; assay type: functional; how it was run: as §1

T1 sequence (P30547 whole entry): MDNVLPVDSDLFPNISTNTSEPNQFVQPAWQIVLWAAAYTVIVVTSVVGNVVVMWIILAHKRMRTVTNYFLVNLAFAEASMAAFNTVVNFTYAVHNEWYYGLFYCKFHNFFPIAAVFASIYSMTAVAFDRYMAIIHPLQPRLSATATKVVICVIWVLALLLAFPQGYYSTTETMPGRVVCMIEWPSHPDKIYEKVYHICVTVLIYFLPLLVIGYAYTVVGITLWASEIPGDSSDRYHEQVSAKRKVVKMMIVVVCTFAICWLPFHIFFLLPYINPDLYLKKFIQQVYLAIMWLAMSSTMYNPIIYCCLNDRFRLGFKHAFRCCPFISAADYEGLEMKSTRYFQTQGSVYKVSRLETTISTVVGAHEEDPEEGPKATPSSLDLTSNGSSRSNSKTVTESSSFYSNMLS
Sequence of Substance-P receptor (Homo sapiens, UniProt P25103) (P25103 whole entry): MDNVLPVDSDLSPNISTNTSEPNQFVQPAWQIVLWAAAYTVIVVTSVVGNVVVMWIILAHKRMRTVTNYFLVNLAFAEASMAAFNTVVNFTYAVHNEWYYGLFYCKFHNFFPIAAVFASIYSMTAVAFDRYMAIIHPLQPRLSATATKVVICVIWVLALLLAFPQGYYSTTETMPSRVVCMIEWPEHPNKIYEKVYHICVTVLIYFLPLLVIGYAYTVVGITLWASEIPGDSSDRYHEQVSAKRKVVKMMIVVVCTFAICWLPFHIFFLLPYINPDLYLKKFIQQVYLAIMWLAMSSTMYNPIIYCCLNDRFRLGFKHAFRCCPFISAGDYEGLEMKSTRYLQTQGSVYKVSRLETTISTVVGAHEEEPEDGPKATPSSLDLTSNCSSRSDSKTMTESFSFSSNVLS

Ki [1] [nM] | Structure (SMILES) | also measured
78.6 | CN(Cc1ccccc1)C(=O)[C@H](Cc1ccccc1)NC(=O)[C@@H]1CCCN1C(=S)NCc1cc(C(F)(F)F)cc(C(F)(F)F)c1 | 
18.2 | CN(Cc1ccccc1)C(=O)[C@H](Cc1ccc2ccccc2c1)NC(=O)[C@@H]1CCCN1C(=O)Nc1ccccc1C(F)(F)F | 
27.2 | CN(Cc1ccccc1)C(=O)[C@H](Cc1ccccc1)NC(=O)[C@@H]1CCCN1/C(S)=N/Cc1ccccc1C(F)(F)F | 
2.6 | CN(Cc1ccccc1)C(=O)[C@H](Cc1ccc2ccccc2c1)NC(=O)[C@@H]1CCCN1C(=O)Nc1ccccc1O | 
26.9 | CN(Cc1cc(C(F)(F)F)cc(C(F)(F)F)c1)C(=O)[C@H](Cc1ccccc1)NC(=O)[C@@H]1CCCN1C(=S)NCc1ccccc1Cl | 
5 | CN(Cc1ccccc1)C(=O)[C@H](Cc1ccc2ccccc2c1)NC(=O)[C@@H]1CCCN1C(=O)Nc1cccc(C(N)=O)c1 | 
2.3 | CN(Cc1ccccc1)C(=O)[C@H](Cc1ccc2ccccc2c1)NC(=O)[C@@H]1CCCN1C(=O)NCc1ccccc1Cl | 
 | Cc1ccccc1C/N=C(\S)N1CCC[C@H]1C(=O)N[C@@H](Cc1ccccc1)C(=O)N(C)Cc1ccccc1 | IC50 [1]: 410 nM
38 | CN(Cc1ccccc1)C(=O)[C@H](Cc1ccccc1)N(C)C(=O)[C@@H]1CCCN1/C(S)=N/Cc1ccccc1Cl | 
172 | CN(Cc1ccccc1)C(=O)[C@H](Cc1ccc2ccccc2c1)NC(=O)[C@@H]1CCCN1C(=O)Nc1ccccc1C(=O)O | 
1.7 | CN(Cc1ccccc1)C(=O)[C@H](Cc1ccc2ccccc2c1)N(C)C(=O)[C@@H]1CCCN1C(=S)NCc1ccccc1Cl | 
3.5 | CN(Cc1ccccc1)C(=O)[C@H](Cc1ccc2ccccc2c1)NC(=O)[C@@H]1CCCN1C(=O)Nc1ccccc1F | 
 | CN(Cc1ccccc1)C(=O)[C@H](CCc1ccccc1)NC(=O)[C@@H]1CCCN1/C(S)=N/Cc1ccccc1Cl | IC50 [1]: 206 nM
77.6 | CN(Cc1ccccc1)C(=O)[C@H](Cc1ccccc1)NC(=O)[C@@H]1CCCN1/C(S)=N/Cc1ccccc1[N+](=O)[O-] | 
16.7 | CN(Cc1ccccc1)C(=O)[C@H](Cc1c[nH]c2ccccc12)NC(=O)[C@@H]1CCCN1C(=S)NCc1ccccc1Cl | 
36 | CN(Cc1ccc2ccccc2c1)C(=O)[C@H](Cc1ccccc1)NC(=O)[C@@H]1CCCN1/C(S)=N/Cc1ccccc1Cl | 
 | CN(Cc1ccccc1)C(=O)[C@H](Cc1ccc2ccccc2c1)NC(=O)[C@@H]1CCCN1C(=O)Nc1ccccc1N | IC50 [4]: 21 nM
3.8 | CNC(=O)c1ccccc1NC(=O)N1CCC[C@H]1C(=O)N[C@@H](Cc1ccc2ccccc2c1)C(=O)N(C)Cc1ccccc1 | IC50 [4]: 3 nM
1010 | CN(Cc1ccccc1)C(=O)[C@H](Cc1ccccc1)NC(=O)[C@@H]1CCCN1/C(S)=N/Cc1ccccc1 | 
 | O=C(NCCc1c[nH]c2ccccc12)[C@H](Cc1ccccc1)NC(=O)[C@@H]1CCCN1C(=S)NCc1ccccc1Cl | IC50 [1]: 3700 nM
4.7 | CN(Cc1ccccc1)C(=O)[C@H](Cc1cn(C)c2ccccc12)NC(=O)[C@@H]1CCCN1/C(S)=N/Cc1ccccc1Cl | 
25.9 | CN(Cc1ccccc1)C(=O)[C@H](Cc1ccccc1)NC(=O)[C@@H]1CCCN1/C(S)=N/Cc1c(Cl)cccc1Cl | 
0.3 | COC(=O)c1ccccc1NC(=O)N1CCC[C@H]1C(=O)N[C@@H](Cc1ccc2ccccc2c1)C(=O)N(C)Cc1ccccc1 | IC50 [4]: 6 nM

Ki [1] [nM] | Structure (SMILES) | also measured
80 | CN(Cc1ccccc1)C(=O)[C@H](Cc1ccccc1)NC(=O)[C@@H]1CCCN1C(=S)Nc1ccccc1 (single isomer, unassigned) | 
7.2 | CN(Cc1ccccc1)C(=O)[C@H](Cc1ccc(-c2ccccc2)cc1)NC(=O)[C@@H]1CCCN1/C(S)=N/Cc1ccccc1Cl | 
 | CN(Cc1ccccc1)C(=O)[C@H](Cc1ccccc1)NC(=O)[C@@H]1CCCN1C(=S)NCc1ccccc1F | IC50 [1]: 290 nM
0.5 | CN(Cc1ccccc1)C(=O)[C@H](Cc1ccc2ccccc2c1)NC(=O)[C@@H]1CCCN1C(=N)NCc1ccccc1Cl | 
13.7 | CN(Cc1ccccc1)C(=O)[C@H](Cc1cccc2ccccc12)NC(=O)[C@@H]1CCCN1/C(S)=N/Cc1ccccc1Cl | 
 | CC(=O)Nc1ccccc1NC(=O)N1CCC[C@H]1C(=O)N[C@@H](Cc1ccc2ccccc2c1)C(=O)N(C)Cc1ccccc1 | IC50 [5]: 7.5 nM
 | CN(Cc1ccncc1)C(=O)[C@H](Cc1ccccc1)NC(=O)[C@@H]1CCCN1C(=S)NCc1ccccc1Cl | IC50 [1]: 10000 nM
1.7 | CN(Cc1ccccc1)C(=O)[C@H](Cc1ccc2ccccc2c1)NC(=O)[C@@H]1CCCN1C(=O)Nc1ccccc1CO | 
48 | CN(CCc1c[nH]c2ccccc12)C(=O)[C@H](Cc1ccccc1)NC(=O)[C@@H]1CCCN1/C(S)=N/Cc1ccccc1Cl | 
 | CN(C(=O)[C@H](Cc1ccccc1)NC(=O)[C@@H]1CCCN1C(=S)NCc1ccccc1Cl)c1ccccc1 | IC50 [1]: 100000 nM
 | CN(CCc1ccccc1)C(=O)[C@H](Cc1ccccc1)NC(=O)[C@@H]1CCCN1C(=S)NCc1ccccc1Cl | IC50 [1]: 2500 nM
5 | CN(Cc1ccccc1)C(=O)[C@H](Cc1ccc(Cl)c(Cl)c1)NC(=O)[C@@H]1CCCN1/C(S)=N/Cc1ccccc1Cl | 
18.5 | CN(Cc1ccccc1)C(=O)[C@H](Cc1ccccc1)NC(=O)[C@@H]1CCCN1C(=N)NCc1ccccc1Cl | 
29.7 | CN(Cc1ccccc1)C(=O)[C@H](Cc1ccccc1)NC(=O)[C@@H]1CCCN1C(=S)NCc1ccccc1Br | 
 | CN(Cc1ccccc1)C(=O)[C@@H](Cc1ccccc1)NC(=O)[C@H]1CCCN1/C(S)=N/c1ccccc1Br | IC50 [1]: 1000 nM
 | CN(Cc1ccccc1)C(=O)[C@@H](Cc1ccccc1)NC(=O)[C@H]1CCCN1C(=S)Nc1ccccc1Cl | IC50 [1]: 3200 nM
17.1 | CN(Cc1cccc2ccccc12)C(=O)[C@H](Cc1ccccc1)NC(=O)[C@@H]1CCCN1C(=S)NCc1ccccc1Cl | 
2.3 | CN(Cc1ccccc1)C(=O)[C@H](Cc1ccc2ccccc2c1)NC(=O)[C@@H]1CCCN1C(=O)Nc1cccc([N+](=O)[O-])c1 | 
29.9 | CN(Cc1ccccc1)C(=O)[C@H](Cc1ccccc1)NC(=O)[C@@H]1CCCN1C(=S)NCc1ccccc1Cl | 
6.1 | CN(C)C(=O)c1ccccc1NC(=O)N1CCC[C@H]1C(=O)N[C@@H](Cc1ccc2ccccc2c1)C(=O)N(C)Cc1ccccc1 | 
 | CN(Cc1ccccc1)C(=O)[C@H](Cc1ccccc1)NC(=O)[C@@H]1CCCN1C(=O)NCc1ccccc1Cl | IC50 [1]: 590 nM
29.4 | CN(Cc1ccccc1)C(=O)[C@@H](NC(=O)[C@@H]1CCCN1C(=S)NCc1ccccc1Cl)C(c1ccccc1)c1ccccc1 | 
2.2 | CN(Cc1ccccc1)C(=O)[C@H](Cc1ccc2ccccc2c1)NC(=O)[C@@H]1CCCN1C(=O)Nc1ccc(F)cc1 | IC50 [4]: 17.3 nM

Structure (SMILES) | Ki [1] [nM] | also measured
CN(Cc1ccccc1)C(=O)[C@H](Cc1ccc2ccccc2c1)NC(=O)[C@@H]1CCCN1C(=O)Nc1ccccc1C#N | 1.1 | ED30 [2]: 2.1 mg/kg; inhibition in vivo at 30 mg/kg [3]: 42%; IC50 [4]: 1 nM
CN(Cc1ccccc1)C(=O)[C@H](Cc1ccc2ccccc2c1)NC(=O)[C@@H]1CCCN1C(=O)Nc1cccc(C#N)c1 | 4.2 | inhibition in vivo at 30 mg/kg [3]: 38%; IC50 [4]: 2.6 nM
CN(Cc1ccccc1)C(=O)[C@H](Cc1ccc2ccccc2c1)NC(=O)[C@@H]1CCCN1C(=O)Nc1cccc(F)c1 | 0.7 | inhibition in vivo at 30 mg/kg [3]: 10%; IC50 [4]: 6.8 nM
CN(Cc1ccccc1)C(=O)[C@H](Cc1ccc2ccccc2c1)NC(=O)[C@@H]1CCCN1C(=O)Nc1ccc(C#N)cc1 | 1.1 | inhibition in vivo at 30 mg/kg [3]: 32%; IC50 [4]: 2.4 nM
COCc1ccccc1NC(=O)N1CCC[C@H]1C(=O)N[C@@H](Cc1ccc2ccccc2c1)C(=O)N(C)Cc1ccccc1 | 1 | ED30 [2]: 1.2 mg/kg; inhibition in vivo at 30 mg/kg [3]: 67%; IC50 [4]: 1.2 nM
CN(Cc1ccccc1)C(=O)[C@H](Cc1ccc2ccccc2c1)NC(=O)[C@@H]1CCCN1C(=O)Nc1ccccc1C(N)=O | 0.8 | ED30 [2]: 15.7 mg/kg; inhibition in vivo at 30 mg/kg [3]: 35%; IC50 [4]: 1.9 nM
CN(Cc1ccccc1)C(=O)[C@H](Cc1ccc2ccccc2c1)NC(=O)[C@@H]1CCCN1C(=O)Nc1ccccc1 | 0.88 | inhibition in vivo at 30 mg/kg [3]: 26%; IC50 [4]: 5 nM
CN(Cc1ccccc1)C(=O)[C@H](Cc1ccc2ccccc2c1)NC(=O)[C@@H]1CCCN1C(=O)Nc1cccnc1 | 6.7 | inhibition in vivo at 30 mg/kg [6]: 14%; IC50 [4]: 4.2 nM

— ChEMBL document CHEMBL1131289, “2-Nitrophenylcarbamoyl-(S)-prolyl-(S)-3-(2-naphthyl)alanyl-N-benzyl-N - methylamide (SDZ NKT 343), a potent human NK1 tachykinin receptor antagonist with good oral analgesic activity in chronic pain models” (J Med Chem, 1998)
